Data: ChEMBL document CHEMBL1135797, “Carbonic anhydrase activators: high affinity isozymes I, II, and IV activators, incorporating a beta-alanyl-histidine scaffold” (2002)

Tests used:
[1] = molecular target: Carbonic anhydrase 2 (Homo sapiens) (UniProt P00918); experiment: In vitro carbonic anhydrase activation in human cloned Carbonic anhydrase II (hCA II)
[2] = molecular target: T1, Carbonic anhydrase 4 (Bos taurus) (UniProt Q95323); experiment: In vitro carbonic anhydrase IV activation in bovine lung microsomes.; conditions: Microsome
T1 sequence (whole entry): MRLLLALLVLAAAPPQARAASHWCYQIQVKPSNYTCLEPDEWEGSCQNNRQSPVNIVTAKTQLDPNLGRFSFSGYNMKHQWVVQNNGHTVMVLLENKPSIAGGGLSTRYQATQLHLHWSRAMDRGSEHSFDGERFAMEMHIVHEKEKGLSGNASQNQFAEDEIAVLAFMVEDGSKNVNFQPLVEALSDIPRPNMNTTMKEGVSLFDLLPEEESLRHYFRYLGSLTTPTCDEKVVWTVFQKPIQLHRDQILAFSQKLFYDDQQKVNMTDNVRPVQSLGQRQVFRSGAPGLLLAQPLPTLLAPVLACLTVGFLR
Method in brief: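 CA IV isolated from bovine lung microsomes and quantified by ethoxzolamide titration; used at 39 nM. 4-Nitrophenyl acetate hydrolysis initial rates followed at 400 nm, 25 °C, pH 7.40, substrate 2×10-2 to 1×10^-6 M. Activator preincubated with enzyme 15 min at room temperature. Dilutions down to 0.1 nM. Non-enzymatic rate subtracted. KA given as mean of at least three determinations.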

[3] = molecular target: Carbonic anhydrase 1 (Homo sapiens) (UniProt P00915); experiment: In vitro carbonic anhydrase activation in human cloned Carbonic anhydrase I (hCA I)
Homo sapiens [4] = species: Homo sapiens; experiment: (§1) Ex vivo carbonic anhydrase activation after 30 min incubation of human erythrocytes with 5 uM activator Histamine; format: functional
Method in brief: (§2)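 Freshly isolated human blood washed in Tris buffer (pH 7.40, 5 mM), erythrocytes incubated with 5 µM activator solution at 37 °C with gentle stirring; cells washed three times to remove unbound compound, lysed in distilled water, centrifuged; CA activity of lysate measured by 4-nitrophenyl acetate esterase assay (400 nm, pH 7.40, 25 °C). Untreated cells taken as 100%.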

Homo sapiens [5] = species: Homo sapiens; experiment: (§3) Ex vivo carbonic anhydrase activation after 60 min incubation of human erythrocytes with 5 uM activator Histamine; format: functional; method in brief: as §2
Homo sapiens [6] = species: Homo sapiens; experiment: as §1; format: functional; remark: listed apart in the source
Method in brief: (§4)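 Fresh human blood washed repeatedly with 5 mM Tris pH 7.40 and centrifuged; erythrocytes incubated with 5 µM activator at 37 °C with gentle stirring. Cells washed three times with buffer to remove unbound compound, lysed in distilled water and centrifuged. Lysate CA activity measured by 4-nitrophenyl acetate esterase assay at 400 nm. Buffer-only cells set as 100%.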

Homo sapiens [7] = species: Homo sapiens; experiment: as §3; format: functional; method in brief: as §4; remark: listed apart in the source

Sequence of Carbonic anhydrase 1 (Homo sapiens) (P00915 2-261 limits assumed): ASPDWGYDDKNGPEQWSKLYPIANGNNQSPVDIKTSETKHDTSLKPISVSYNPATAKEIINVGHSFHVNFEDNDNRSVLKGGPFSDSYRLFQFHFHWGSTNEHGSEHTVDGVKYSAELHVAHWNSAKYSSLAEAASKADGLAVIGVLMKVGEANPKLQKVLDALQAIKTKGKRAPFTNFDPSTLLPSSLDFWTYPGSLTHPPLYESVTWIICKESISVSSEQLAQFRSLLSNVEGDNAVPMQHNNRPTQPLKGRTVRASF

SMILES	KA [1]	KA [2]	KA [3]	CA (Homo sapiens [4])	CA (Homo sapiens [5])	CA (Homo sapiens [6])	CA (Homo sapiens [7])
Cc1ccccc1S(=O)(=O)NC(=O)NCCC(=O)N[C@@H](Cc1c[nH]cn1)C(=O)NCCC(=O)N[C@@H](Cc1c[nH]cn1)C(=O)O	0.02 µM	0.008 µM	0.004 µM	236%	267%	–	–
N=C(N)NCCC[C@H](NC(=O)NS(=O)(=O)c1ccc(F)cc1)C(=O)NCCC(=O)N[C@@H](Cc1c[nH]cn1)C(=O)O	1.2 µM	0.2 µM	0.01 µM	–	–	186%	225%
NCCc1c[nH]cn1 [HISTAMINE]	–	–	2 µM	121%	130%	–	–
